# The source made the active and inactive calls. No cut-off for these calls is given here.
# How the values were obtained:
# [1] = tested on: 518A2; test: Antiproliferative activity against human 518A2 cells after 72 hrs by MTT assay; type: functional, cell-based; details: for IC50: 518A2, 72 h
# Outline: (§1)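 MTT read-out after 72 h of continuous exposure. Viability is expressed as percentage of viable cells relative to untreated controls. IC50 comes from dose-response curves. Values are means±SD of four independent experiments (two for some entries). DMSO was below 1%, with vehicle controls at equal DMSO. Precipitation was excluded spectrometrically and microscopically.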
# [2] = tested on: HT-29; test: Antiproliferative activity against human HT-29 cells after 72 hrs by MTT assay; type: functional, cell-based; details: HT-29, 72 h; outline: as §1
# [3] = tested on: A2780; test: Antiproliferative activity against human A2780 cells after 72 hrs by SRB assay; type: functional, cell-based; details: A2780, 72 h
# Outline: (§2)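 Ovarian A2780 and cisplatin-resistant A2780cis cells were exposed for 72 h and stained with SRB. IC50 comes from dose-response curves, as means±SD of three independent experiments. Final DMSO was below 1%, with matched vehicle controls.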
# [4] = Antiproliferative activity against human A2780cis cells after 72 hrs by SRB assay; type: functional, cell-based; outline: as §2
# [5] = tested on: DLD-1; test: Antiproliferative activity against human DLD1 cells after 72 hrs by MTT assay; type: functional, cell-based; details: DLD-1, 72 h; outline: as §1
# [6] = tested on: EA.hy 926; test: Antiproliferative activity against human EAhy926 cells after 72 hrs by MTT assay; type: functional, cell-based; details: EA.hy 926, 72 h; outline: as §1
# [7] = tested on: PANC-1; test: Antiproliferative activity against human PANC1 cells after 72 hrs by MTT assay; type: functional, cell-based; details: PANC-1, 72 h; outline: as §1
# [8] = tested on: HCT-116; test: Antiproliferative activity against human HCT116 cells after 72 hrs by MTT assay; type: functional, cell-based; details: HCT-116, 72 h; outline: as §1
# [9] = Antiproliferative activity against human KB-V1/Vbl cells after 72 hrs by MTT assay; type: functional, cell-based; outline: as §1
# [10] = Antiproliferative activity against human MCF7/Topo cells after 72 hrs by MTT assay; type: functional, cell-based; outline: as §1
# [11] = tested on: HT-29; test: Cell cycle arrest in human HT-29 cells assessed as accumulation of cells at sub G1 phase at 100 nM after 24 hrs by propidium iodide staining-based flow cytometric analysis (reference value: 1.2 +/- 0.3%); type: functional
# [12] = tested on: HT-29; test: Cell cycle arrest in human HT-29 cells assessed as accumulation of cells at sub G1 phase at 250 nM after 24 hrs by propidium iodide staining-based flow cytometric analysis (reference value: 1.2 +/- 0.3%); type: functional
# [13] = tested on: HT-29; test: Cell cycle arrest in human HT-29 cells assessed as accumulation of cells at sub G1 phase at 350 nM after 24 hrs by propidium iodide staining-based flow cytometric analysis (reference value: 1.2 +/- 0.3%); type: functional
# [14] = tested on: HT-29; test: Cell cycle arrest in human HT-29 cells assessed as accumulation of cells at G1 phase at 100 nM after 24 hrs by propidium iodide staining-based flow cytometric analysis (reference value: 75.1 +/- 1.1%); type: functional
# [15] = tested on: HT-29; test: Cell cycle arrest in human HT-29 cells assessed as accumulation of cells at G1 phase at 250 nM after 24 hrs by propidium iodide staining-based flow cytometric analysis (reference value: 75.1 +/- 1.1%); type: functional
# [16] = tested on: HT-29; test: Cell cycle arrest in human HT-29 cells assessed as accumulation of cells at G1 phase at 350 nM after 24 hrs by propidium iodide staining-based flow cytometric analysis (reference value: 75.1 +/- 1.1%); type: functional
# [17] = tested on: HT-29; test: Cell cycle arrest in human HT-29 cells assessed as accumulation of cells at S phase at 100 nM after 24 hrs by propidium iodide staining-based flow cytometric analysis (reference value: 12.3 +/- 0.4%); type: functional
# [18] = tested on: HT-29; test: Cell cycle arrest in human HT-29 cells assessed as accumulation of cells at S phase at 250 nM after 24 hrs by propidium iodide staining-based flow cytometric analysis (reference value: 12.3 +/- 0.4%); type: functional
# [19] = tested on: HT-29; test: Cell cycle arrest in human HT-29 cells assessed as accumulation of cells at S phase at 350 nM after 24 hrs by propidium iodide staining-based flow cytometric analysis (reference value: 12.3 +/- 0.4%); type: functional
# [20] = tested on: HT-29; test: Cell cycle arrest in human HT-29 cells assessed as accumulation of cells at G2/M phase at 100 nM after 24 hrs by propidium iodide staining-based flow cytometric analysis (reference value: 11.4 +/- 1.4%); type: functional
# [21] = tested on: HT-29; test: Cell cycle arrest in human HT-29 cells assessed as accumulation of cells at G2/M phase at 250 nM after 24 hrs by propidium iodide staining-based flow cytometric analysis (reference value: 11.4 +/- 1.4%); type: functional
# [22] = tested on: HT-29; test: Cell cycle arrest in human HT-29 cells assessed as accumulation of cells at G2/M phase at 350 nM after 24 hrs by propidium iodide staining-based flow cytometric analysis (reference value: 11.4 +/- 1.4%); type: functional
# [23] = tested on: Chorioallantoic membrane; test: Antiangiogenic activity in Leghorn chicken embryo chorioallantoic membrane assessed as disruption of smaller blood vessels at 5 nmol after 6 hrs by light microscopic analysis; type: functional, tissue-based; details: Gallus gallus
# Outline: (§3)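 Fertilized chicken eggs, CAM assay. Compound was applied topically into a small silicon foil ring placed on the CAM. The membrane and its extraembryonal blood vessels were monitored over 24 h, with observations at 6 h and 24 h post application.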
# [24] = tested on: Chorioallantoic membrane; test: Antiangiogenic activity in Leghorn chicken embryo chorioallantoic membrane assessed as induction of hemorrhages at 5 nmol after 6 hrs by light microscopic analysis; type: functional, tissue-based; details: Gallus gallus; outline: as §3
# [25] = tested on: Chorioallantoic membrane; test: Antiangiogenic activity in Leghorn chicken embryo chorioallantoic membrane assessed as induction of hemorrhages at 5 nmol after 24 hrs by light microscopic analysis; type: functional, tissue-based; details: Gallus gallus; outline: as §3
# [26] = tested on: Chorioallantoic membrane; test: Antiangiogenic activity in Leghorn chicken embryo chorioallantoic membrane assessed as reduction in diameter of main blood vessel at 5 nmol after 24 hrs by light microscopic analysis; type: functional, tissue-based; details: Gallus gallus; outline: as §3
# [27] = tested on: Chorioallantoic membrane; test: Antiangiogenic activity in Leghorn chicken embryo chorioallantoic membrane assessed as reduction in blood vessel area at 5 nmol after 6 hrs by light microscopic analysis relative to control; type: functional, tissue-based; design: scale not given: the % may be the effect or the level left; details: Gallus gallus
# Outline: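 The CAM assay was run with topical application into a silicon foil ring atop the CAM of fertilized chicken eggs. Area covered by blood vessels was quantified by fractal analysis relative to control.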
# [28] = tested on: Chorioallantoic membrane; test: Antiangiogenic activity in Leghorn chicken embryo chorioallantoic membrane assessed as effect on blood vessel length at 5 nmol after 6 hrs by light microscopic analysis; type: functional, tissue-based; details: Gallus gallus; outline: as §3
# [29] = tested on: 518A2; test: Induction of apoptosis in human 518A2 cells assessed as accumulation at subG1 phase; type: functional, cell-based
# [30] = tested on: 518A2; test: Induction of cell cycle arrest in human 518A2 cells; type: functional, cell-based
# [31] = tested on: HT-29; test: Cell cycle arrest in human HT-29 cells assessed as accumulation of cells at G2/M phase after 24 hrs by propidium iodide staining-based flow cytometric analysis; type: functional
# [32] = tested on: Chorioallantoic membrane; test: Antiangiogenic activity in Leghorn chicken embryo chorioallantoic membrane assessed as disruption of smaller blood vessels at 5 nmol after 24 hrs by light microscopic analysis; type: functional, tissue-based; details: Gallus gallus; outline: as §3
structure (smiles),measurement,setting,value
COc1cc(C2C(C#N)=C(N)Oc3c2ccc2ccccc32)ccc1OCc1ccccc1 (centres undefined),Activity,[1],Dose-dependent effect
same,IC50,[1],1660 nM
same,IC50,[2],5820 nM
same,IC50,[3],2150 nM
same,IC50,[4],2340 nM
N#CC1=C(N)Oc2c(ccc3ccccc23)C1c1ccc(S(F)(F)(F)(F)F)cc1 (centres undefined),Activity,[1],Dose-dependent effect
same,IC50,[1],7130 nM
same,IC50,[2],9970 nM
same,IC50,[3],5160 nM
same,IC50,[4],5580 nM
N#CC1=C(N)Oc2c(cc(Cl)c3ccccc23)C1c1cc(F)cc(F)c1 (centres undefined),Activity,[1],Dose-dependent effect
same,IC50,[1],24.1 nM
same,IC50,[2],102 nM
same,IC50,[3],104 nM
same,IC50,[4],155 nM
same,IC50,[5],98.4 nM
same,IC50,[6],67.8 nM
same,IC50,[7],92.7 nM
same,IC50,[8],91 nM
same,IC50,[9],92 nM
same,IC50,[10],79.8 nM
same,Activity,[11],3.3%
same,Activity,[12],4.5%
same,Activity,[13],3.5%
same,Activity,[14],52%
same,Activity,[15],3%
same,Activity,[16],1.6%
same,Activity,[17],19.6%
same,Activity,[18],2.3%
same,Activity,[19],2.2%
same,Activity,[20],25%
same,Activity,[21],90.3%
same,Activity,[22],90.3%
same,Activity,[23],Active
same,Activity,[24],Active
same,Activity,[25],inactive
same,Activity,[26],Active
same,Activity,[27],inactive
same,Activity,[28],inactive
same,Activity,[29],Active
same,Activity,[30],inactive
same,Activity,[31],Dose-dependent effect
same,Activity,[32],inactive
N#CC1=C(N)Oc2c(cc(Cl)c3ccccc23)C1c1cccc([N+](=O)[O-])c1 (centres undefined),Activity,[1],Dose-dependent effect
same,IC50,[1],225 nM
same,IC50,[2],209 nM
same,IC50,[3],61.1 nM
same,IC50,[4],46 nM
same,IC50,[5],22.3 nM
same,IC50,[6],90.8 nM
same,IC50,[7],65.9 nM
same,IC50,[8],112 nM
same,IC50,[9],73.3 nM
same,IC50,[10],88.5 nM
same,Activity,[11],2%
same,Activity,[12],17.6%
same,Activity,[13],6.6%
same,Activity,[14],55.8%
same,Activity,[15],53.5%
same,Activity,[16],14.8%
same,Activity,[17],23.6%
same,Activity,[18],11.3%
same,Activity,[19],5.2%
same,Activity,[20],18.6%
same,Activity,[21],17.7%
same,Activity,[22],73.5%
same,Activity,[23],Active
same,Activity,[24],Active
same,Activity,[25],inactive
same,Activity,[26],Active
same,Activity,[27],74%
same,Activity,[28],inactive
same,Activity,[29],Active
same,Activity,[30],inactive
same,Activity,[31],Dose-dependent effect
same,Activity,[32],inactive
COc1c(Br)cc(C2C(C#N)=C(N)Oc3c2cc(Cl)c2ccccc32)cc1Br (centres undefined),Activity,[1],Dose-dependent effect
same,IC50,[1],144 nM
same,IC50,[2],188 nM
same,IC50,[3],160 nM
same,IC50,[4],168 nM
N#CC1=C(N)Oc2c(cc(Cl)c3ccccc23)C1c1ccccc1Cl (centres undefined),Activity,[1],Dose-dependent effect
same,IC50,[1],9910 nM
same,IC50,[2],2030 nM
same,IC50,[3],912 nM
same,IC50,[4],973 nM
N#CC1=C(N)Oc2c(cc(Cl)c3ccccc23)C1c1cccc(C#N)c1 (centres undefined),Activity,[1],Dose-dependent effect
same,IC50,[1],60.5 nM
same,IC50,[2],67.3 nM
same,IC50,[3],49.9 nM
same,IC50,[4],56.7 nM
same,IC50,[5],69.4 nM
same,IC50,[6],78.6 nM
same,IC50,[7],54.9 nM
same,IC50,[8],73.5 nM
same,IC50,[9],55.9 nM
same,IC50,[10],58.1 nM
same,Activity,[11],19.8%
same,Activity,[12],27.8%
same,Activity,[13],27%
same,Activity,[14],51.7%
same,Activity,[15],22.2%
same,Activity,[16],13%
same,Activity,[17],16.1%
same,Activity,[18],9.1%
same,Activity,[19],8.5%
same,Activity,[20],12.3%
same,Activity,[21],40.9%
same,Activity,[22],51.6%
same,Activity,[23],Active
same,Activity,[24],Active
same,Activity,[25],inactive
same,Activity,[26],Active
same,Activity,[27],inactive
same,Activity,[28],inactive
same,Activity,[29],Active
same,Activity,[30],inactive
same,Activity,[31],Dose-dependent effect
same,Activity,[32],inactive
CSc1ccc(C2C(C#N)=C(N)Oc3c2cc(Cl)c2ccccc32)cc1 (centres undefined),Activity,[1],Dose-dependent effect
same,IC50,[1],1350 nM
same,IC50,[2],1540 nM
same,IC50,[3],1070 nM
same,IC50,[4],1290 nM
N#CC1=C(N)Oc2c(ccc3ccccc23)C1c1cccc(S(F)(F)(F)(F)F)c1 (centres undefined),Activity,[1],Dose-dependent effect
same,IC50,[1],505 nM
same,IC50,[2],570 nM
same,IC50,[3],188 nM
same,IC50,[4],265 nM
N#CC1=C(N)Oc2c(cc(Cl)c3ccccc23)C1c1cccc(Br)c1 (centres undefined),Activity,[1],Dose-dependent effect
same,IC50,[1],229 nM
same,IC50,[2],245 nM
same,IC50,[3],155 nM
same,IC50,[4],166 nM
CSc1ccc(C2C(C#N)=C(N)Oc3c2ccc2ccccc32)cc1 (centres undefined),Activity,[1],Dose-dependent effect
same,IC50,[1],1980 nM
same,IC50,[2],1100 nM
same,IC50,[3],363 nM
same,IC50,[4],430 nM
N#CC1=C(N)Oc2c(cc(Cl)c3ccccc23)C1c1ccc(C#N)cc1 (centres undefined),Activity,[1],Dose-dependent effect
same,IC50,[1],753 nM
same,IC50,[2],1590 nM
same,IC50,[3],1440 nM
same,IC50,[4],1410 nM
N#CC1=C(N)Oc2c(ccc3ccccc23)C1c1ccc(C#N)cc1 (centres undefined),Activity,[1],Dose-dependent effect
same,IC50,[1],939 nM
same,IC50,[2],1230 nM
same,IC50,[3],759 nM
same,IC50,[4],774 nM

# From ChEMBL document CHEMBL4330063, “New naphthopyran analogues of LY290181 as potential tumor vascular-disrupting agents” (Eur J Med Chem, 2019)
